{"data": "Assay results of several laboratories", "target": "Dual specificity mitogen-activated protein kinase kinase 2 (MAP2K2, Homo sapiens, UniProt P36507)", "note": "Each line is one published result; the experiments were not run side by side."}
{"SMILES": "Nc1ncc2c(n1)-c1c([nH]c3ccc(C#CC4CC4)cc13)CCCC2", "assay": "binding, competition with immobilised ligand", "conditions": "1 µM", "remaining binding": "96%"}
{"SMILES": "C[C@@H]1CN(c2cc(-c3n[nH]c4ccc(OC5(C)CC5)cc34)ncn2)C[C@H](C)O1", "assay": "cell-free assay, competition with immobilised ligand", "conditions": "0.1 µM", "remaining binding": "85%"}
{"SMILES": "CNC(=O)[C@@H]1CC[C@@H](n2c(-c3ccc4cnccc4c3)nc3ccc(C(=O)NCc4cccc(C(N)=O)c4)cc32)C1", "assay": "binding, competition with immobilised ligand", "conditions": "1 µM", "remaining binding": "79%"}
{"SMILES": "CO[C@@H](C)c1c(Nc2ccc([C@@H](N(C)C(=O)C3CCS(=O)(=O)CC3)C(F)(F)F)cc2)cnc2cc(Cl)nn12", "assay": "cell-free assay, competition with immobilised ligand", "conditions": "1 µM", "remaining binding": "97%"}
{"SMILES": "Cc1cnc(Nc2ccc(C(=O)N3CCC(N4CCCC4)CC3)cc2)nc1-c1cc2ccccc2s1", "assay": "binding, competition with immobilised ligand", "conditions": "1 µM", "remaining binding": "26%"}
{"SMILES": "CC(C)(C)c1ccc(-c2nc(CBr)nn2-c2cccc(O)c2)cc1", "assay": "cell-free assay, competition with immobilised ligand", "conditions": "10 µM", "remaining binding": "90%"}
{"SMILES": "O=C(Nc1cccnn1)N1CC(C/C=C/c2cncc(Oc3ccc(C(F)(F)F)cn3)n2)C1", "assay": "cell-free assay, competition with immobilised ligand", "conditions": "1 µM", "remaining binding": "95%"}
{"SMILES": "O=C(c1ccc(Nc2nccc(-c3cc4ccccc4s3)n2)cc1)N1CCC(N2CCCC2)CC1", "assay": "binding, competition with immobilised ligand", "conditions": "1 µM", "remaining binding": "60%"}
{"SMILES": "C[C@@H]1CN(c2ccc3ncc(-c4ccc5[nH]nc(C6CC6)c5c4)n3n2)C[C@H](C)O1", "assay": "binding, competition with immobilised ligand", "conditions": "50 nM", "remaining binding": "72%"}
{"SMILES": "Cc1c(NC(=O)c2cc(C(N)=O)nc3cc(F)ccc23)c(C(F)(F)F)nn1Cc1ccc(C(C)(C)C)cc1", "assay": "cell-free assay, competition with immobilised ligand", "conditions": "1 µM", "remaining binding": "100%"}
{"SMILES": "C[C@H]1CCN(c2nccc(-c3cnn4ncccc34)n2)C1", "assay": "binding", "conditions": "1 µM", "remaining binding": "100%"}
{"SMILES": "FC(F)(F)Oc1cccc(-c2cnc3ccc(-c4ccncc4)nn23)c1", "assay": "cell-free assay, competition with immobilised ligand", "conditions": "5 µM", "remaining binding": "72%"}
{"SMILES": "CC(=O)N1CCC(c2ccc(C(=O)NC(=N)N)cc2C(F)(F)F)CC1", "assay": "cell-free assay, competition with immobilised ligand", "conditions": "1 µM", "remaining binding": "96%"}
{"SMILES": "C=CC(=O)N1CCC(C(=O)NCC(=O)N2CCN(c3nc(-c4cnc(N)nc4C(F)F)nc(N4CCOCC4)n3)CC2)CC1", "assay": "binding, competition with immobilised ligand", "conditions": "1 µM", "remaining binding": "59%"}
{"SMILES": "N[C@H]1CCN(c2nccc(-c3cnn4ncccc34)n2)C1", "assay": "binding", "conditions": "1 µM", "remaining binding": "100%"}
{"SMILES": "O=C(Nc1c[nH]nc1C(=O)NC1CCNCC1)c1cc(F)cc(F)c1", "assay": "binding, competition with immobilised ligand", "conditions": "1 µM", "remaining binding": "90%"}
{"SMILES": "CN(CCCC(F)(F)F)c1nccc(-c2cnn3ncccc23)n1", "assay": "binding", "conditions": "1 µM", "remaining binding": "100%"}
{"SMILES": "CC(=O)Nc1c(C(C)=O)c(=O)n(C)c2nc(-c3ccc(Cl)cc3Cl)c(-c3ccc(Cl)cc3)cc12", "assay": "cell-free assay, competition with immobilised ligand", "conditions": "1 µM", "remaining binding": "100%"}
{"SMILES": "F[C@@H]1CCN(c2nccc(-c3cnn4ncccc34)n2)C1", "assay": "binding", "conditions": "1 µM", "remaining binding": "88%"}
{"SMILES": "COc1cnc(Nc2cccc(S(N)(=O)=O)c2)nc1N1CCN(c2ccccc2)C(=O)C1", "assay": "binding, competition with immobilised ligand", "conditions": "1 µM", "remaining binding": "94%"}
{"SMILES": "CN(C)c1ncc(F)c(-c2cnn3ncccc23)n1", "assay": "binding", "conditions": "1 µM", "remaining binding": "74%"}
{"SMILES": "O=C(NCCCN1CCOCC1)c1ccc(Nc2ncc(Cl)c(-c3ccc(Cl)s3)n2)cc1", "assay": "binding, competition with immobilised ligand", "conditions": "1 µM", "remaining binding": "59%"}
{"SMILES": "COc1ccnn2ncc(-c3ccnc(N(C)C)n3)c12", "assay": "binding", "conditions": "1 µM", "remaining binding": "100%"}
{"SMILES": "CC(=O)c1c(NS(C)(=O)=O)c2cc(-c3ccc(Cl)cc3)c(-c3ccc(Cl)cc3Cl)nc2n(C)c1=O", "assay": "cell-free assay, competition with immobilised ligand", "conditions": "1 µM", "remaining binding": "100%"}
